S100A4 MyoIIA: inhibitors of S100A4-myosin IIA peptide binding, primary screen, biochemical, fluorescence polarization, TAMRA-MyoIIA peptide. Protein S100-A4 (Homo sapiens), P26447. inhibition, % at 10.7 µM. hit rate 0.14% among 360,000;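 active = mean inhibition of at least 70% across replicates, with every replicate also reaching that level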
Target sequence (P26447 whole entry, looked up): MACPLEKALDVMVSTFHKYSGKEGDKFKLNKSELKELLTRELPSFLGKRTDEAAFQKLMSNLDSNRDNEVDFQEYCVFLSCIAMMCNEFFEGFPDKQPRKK
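Material: S100A4 monomer (human). Medium: Calcium-containing HEPES buffer, pH 7.2. Probe or stimulus: labelled myosin peptide probe, 5 nM. Compound dosing: one concentration per compound. Timing: polarization read 5 min after assay mix addition, stable 5–60 min. Benchmarks: DMSO as neutral control, TFP as positive control.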
RAD54 branch: inhibitors of human RAD54 branch migration, primary screen, biochemical, fluorescence, single point; DNA repair and recombination protein RAD54-like (Homo sapiens), Q92698; RAD54 Holliday junction branch migration, FAM/BHQ fluorescence; inhibition, % at 10.4 µM; hit rate 0.14% among 360,000;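 active = mean normalized replicate activity at least 40 and at least half of replicates scoring 40 or more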;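 note: 0% = median of neutral control wells and 100% = median of positive control wells; inhibitors cause a drop in the FAM fluorescence signal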
RAD52 inh: RAD52 DNA annealing inhibitors, primary screen, biochemical, FRET, single point, set 2; inhibition, % at 18.7 µM; DNA repair protein RAD52 homolog (Homo sapiens), P43351; AID 651710, 2012; hit rate 0.46% among 360,000; recombinant RAD52 DNA annealing, FRET fluorescence;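 active = every replicate showing at least 50% inhibition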
AF4-AF9 inh: inhibitors of AF4 peptide binding to AF9, primary screen, biochemical, AlphaScreen, biotin-AF4 peptide, FLAG-AF9, single point; Protein AF-9 (Homo sapiens), P42568; AID 651704, 2012; hit rate 0.47% among 350,000; inhibition, % at 10 µM;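 active = every replicate reaching a set inhibition limit, whatever the replicate mean, cut at about 25% in these data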;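 note: 0% = plate neutral control median and 100% = total signal loss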
INS-1E GSIS act: GLuc luminescence reporter in INS-1E cells, primary screen for activators of glucose-dependent secretion of insulin; INS-1E GLuc reporter insulin secretion, 2-3 h; activation, % at 16.6 µM; hit rate 0.61% among 370,000; AID 743287, 2014;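 active = lowest replicate activation of at least 40%, so every replicate reaches that level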;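 note: 0% = median of neutral control wells and 100% = median of IBMX positive control wells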
Alpha interfer: AlphaScreen signal interference counter-screen, dose response, artefact control, biochemical, cherry-picked samples, luminescence; shares compounds with AF4-AF9 inh; AC50, µM (series often up to 12 µM), for the others: top-dose activity change, negative = inhibition; hit rate 45% among 530; AID 720494, 2013; cut-off not given, nearly all actives have AC50 up to about 14 µM
Numbers without * were called inactive; ? = inconclusive; . = no result shown. In the library only some 1.3% were active in any assay of this set; here they are far more common.

SMILES | S100A4 MyoIIA | RAD54 branch | RAD52 inh | AF4-AF9 inh | INS-1E GSIS act | Alpha interfer
COc1cc(CNCCc2c[nH]c3ccccc23)ccc1OCc1ccccc1F | -5.7 | 11.1 | -16.6 | -1.3 | -29.2 | .
C[C@@H]1CN([C@@H](C)CO)C(=O)c2cc(NS(=O)(=O)c3ccc(Cl)cc3)ccc2O[C@@H](C)CCCCO[C@@H]1CN(C)C(=O)Nc1ccc(F)cc1 | -4.2 | -4.8 | -5.2 | -4.4 | -14.6 | .
COc1ccc(NS(=O)(=O)c2ccc(C)c(C(=O)N3CCN(Cc4cc(OC)ccc4OC)CC3)c2)cc1 | -2.3 | 14.1 | 2.0 | 34.9* | -28.0 | -15.8%
Cc1ccc(S(=O)(=O)N[C@H]2CC[C@H](CC(=O)NCCN3CCCCC3)O[C@@H]2CO)cc1 | -11.8 | 1.7 | -6.7 | -0.8 | 1.8 | .
O=C(CNCc1cccs1)Nc1ccc(N2CCCCCC2)cc1 | -14.2 | . | -2.7 | 42.0* | 12.5 | 13.1µM*
C/C=C/c1cnc2c(c1)C(=O)N([C@@H](C)CO)C[C@H](C)[C@@H](CN(C)S(=O)(=O)c1ccccc1)O2 | 5.3 | 0.3 | -1.3 | 1.9 | -11.4 | .
CSc1nnc2c3cc(F)ccc3n(Cc3ccccc3)c2n1 | . | -1.0 | . | . | . | .
O=C(Nc1ccc(F)cc1)N1[C@@H]2CNC[C@H]1C2c1ccc(/C=C/c2ccccc2)cc1 (some centres undefined) | 1.4 | . | 37.8 | 12.4 | 9.2 | .
COC(=O)C1=C(C)NC(C)=C(C(=O)OCC(C)C)C1c1ccccc1[N+](=O)[O-] (centres undefined) | -3.0 | 4.0 | -16.6 | 37.9* | -4.9 | 10.9µM*
CN(C)CCCNC(=O)/C(=C/c1ccc(-c2ccc([N+](=O)[O-])cc2)o1)NC(=O)c1ccccc1 | -5.9 | 34.4 | 32.0 | 4.3 | . | .
c1ccc2c(c1)nc(Nc1ccc(N3CCCCC3)cc1)c1nncn12 | -6.3 | . | -0.3 | 36.4* | -5.3 | -15.7%
CCOc1ccc(NCc2cccn2-c2nnc(N3CCC(C(=O)NCCCN4C(C)CCCC4C)CC3)s2)cc1 (centres undefined) | 18.9 | 15.6 | 64.4* | 50.5* | 15.1 | 11.2µM*
C[C@H]1CN([C@@H](C)CO)C(=O)c2cc(N(C)C)ccc2O[C@@H]1CN(C)Cc1ccc(Cl)c(Cl)c1 | -5.7 | -5.7 | -7.1 | 28.5* | -32.6 | -31.0%
COc1ccc(S(=O)(=O)NCC2CCCN(Cc3cccnc3)C2)cc1 (centres undefined) | -9.5 | . | -31.7 | 3.8 | 6.2 | .
Cn1nc(-c2ccc(Cl)cc2)c2cc(C(=O)NCCCN3CCCC3)sc21 | -7.2 | 44.7 | 46.5 | 2.3 | 23.0 | .
COc1cccc(CNCCc2c[nH]c3ccccc23)c1OCc1ccccc1 | 1.4 | . | 25.7 | 27.3* | -27.4 | -40.0%
CS(=O)(=O)c1ccc(Cl)c(NC(=O)COC(=O)c2c(Cl)cccc2Cl)c1 | 1.2 | -7.1 | -13.7 | -1.5 | 7.1 | .
Cc1ccc(NC(=S)N/N=C/c2ccc([N+](=O)[O-])s2)cc1 | -8.3 | -2.8 | 0.7 | ? | -0.2 | -17.7%
C[C@@H]1CN([C@H](C)CO)C(=O)c2c(c3ccccc3n2C)-c2ccccc2CO[C@H]1CN(C)C(=O)c1ccc(F)cc1 | -31.1 | 5.6 | 0.1 | 1.0 | -15.0 | .
Cc1nn(-c2ccccc2)c(Cl)c1/C=C1\C(=O)N(C)C(=S)N1C | -3.6 | . | -29.8 | 40.2* | 5.2 | -24.4%
COc1ccc(C(CCNCc2ccc(N(C)C)cc2)C(C)C)cc1 (centres undefined) | -1.7 | . | 7.3 | 41.4* | . | 11.2µM*
COc1ccc(C2CC(=O)Oc3c(C(CCN4CCCC(C)C4)c4ccc(N(C)C)cc4)c(OC)cc(OC)c32)cc1 (centres undefined) | -2.1 | 8.7 | 12.0 | 44.1* | . | 1.83µM*
COc1ccc2nc3cc(Cl)ccc3c(C#N)c2c1 | -0.4 | 2.6 | -14.5 | -0.1 | . | .
COC(=O)c1ccc2nc(C)cc(Nc3ccc(N(C)C)cc3)c2c1 | 0.9 | 40.9 | 46.7 | 31.5* | 2.3 | -14.1%
CN1c2ccc(-c3ccccc3)cc2[C@@H]2[C@@H](CCN2C(=O)CC2CC2)[C@H]1CO | 5.2 | -0.2 | 1.1 | -2.4 | -21.4 | .
CC1NC(=O)NC1CCCCCC(=O)Nc1ccc(F)cc1 (centres undefined) | -1.7 | . | -16.9 | 92.8* | -9.2 | 0.681µM*
